“And” between values parts separate entries of the source, which are not always exact repeats. Equal entries are not always repeated. Values belong to the molecule of their own block, whether it stands above or below them.
Tests used:
[1] = CNS distribution study in mice; type: in vivo, mouse; settings: average of four mice
[2] = Protein binding in plasma; settings: rat
Sigma σ1 receptor = Sigma σ1 receptor (Homo sapiens, UniProt Q99720); experiment: Lead Profiling Screen; type: binding; settings: significant interaction
Norepinephrine receptor = Norepinephrine receptor (Homo sapiens, UniProt P23975); experiment: Lead Profiling Screen; type: binding; settings: significant interaction
[3] = tested on: voltage-gated sodium channel; experiment: Lead Profiling Screen; type: binding; settings: significant interaction
[4] = Protein binding in plasma; settings: human
L-type calcium channel = experiment: Lead Profiling Screen; type: binding; settings: significant interaction
hERG = hERG (Homo sapiens, UniProt Q12809); experiment: Lead Profiling Screen; type: binding; settings: among 58 GPCRs, ion channels and transporters
Kir1.1 = Kir1.1 (Rattus norvegicus, UniProt P35560); experiment: Tl+ flux selectivity assay, Kir1.1; type: cell-based
Summary of the method: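 Tetracycline-inducible stable T-REx-HEK-293 lines, induced overnight with 1 µg/ml tetracycline in DMEM/10% dialyzed FBS. Cells loaded 1 hr with 1.2 µM Thallos-AM in HBSS/20 mM HEPES pH 7.3 with 0.01% Pluronic F-127. Baseline fluorescence (ex 470, em 540 nm) read at 1 Hz before adding stimulus buffer with 1.8 mM Tl₂SO₄. Traces normalized to first point and vehicle-subtracted; slope taken 5–20 s post-Tl⁺; IC50 by nonlinear regression of CRCs.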

Kir7.1-M125R = target: T1, Kir7.1-M125R (Homo sapiens, UniProt O60928, M125R); experiment: Whole-cell voltage clamp, Kir7.1-M125R; type: cell-based
T1 sequence (O60928 1-360 M125R): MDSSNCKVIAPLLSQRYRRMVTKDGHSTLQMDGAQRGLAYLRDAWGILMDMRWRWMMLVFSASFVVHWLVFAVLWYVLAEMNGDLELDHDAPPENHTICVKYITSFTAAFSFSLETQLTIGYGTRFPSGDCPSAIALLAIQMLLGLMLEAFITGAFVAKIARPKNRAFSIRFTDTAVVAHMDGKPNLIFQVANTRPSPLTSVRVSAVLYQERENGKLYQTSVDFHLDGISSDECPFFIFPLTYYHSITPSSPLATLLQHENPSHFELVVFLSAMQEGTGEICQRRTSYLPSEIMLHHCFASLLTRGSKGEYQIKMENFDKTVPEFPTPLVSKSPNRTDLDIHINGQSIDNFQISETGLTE
Summary of the method: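 HEK-293T cells transiently co-transfected with WT or mutant human Kir7.1 plus EGFP marker, replated next day on poly-L-lysine coverslips. Bath: 135 NaCl, 5 KCl, pH 7.4; pipette: 135 KCl, 1 EGTA, pH 7.3 (mM). Hold −75 mV, step to −120 mV for 500 ms, ramp to 120 mV. Increasing test compound concentrations superfused, then Ba²⁺ block. Inhibition at −120 mV; Hill-equation IC50, n = 5.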

[5] = plasma
Kir7.1 E149Q/M125R = Kir7.1 E149Q/M125R (Homo sapiens, UniProt O60928, E149Q/M125R); experiment: Whole-cell patch clamp, Kir7.1 E149Q/M125R mutant; type: cell-based; settings: -120 mV
Summary of the method: (§1)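 Human Kir7.1 (WT or mutant) was transiently co-transfected with EGFP into HEK-293T cells, which were replated next day on poly-L-lysine coverslips. Whole-cell clamp used bath 5 mM KCl, pH 7.4, and pipette 135 mM KCl, pH 7.3. Cells were held at −75 mV, stepped 500 ms to −120 mV, then ramped to 120 mV, every 5 s. Increasing test-compound doses were superfused, then BaCl₂ block; current read at −120 mV; variable-slope Hill fit, mean of n = 5.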

Kir7.1-WT-A150S = Kir7.1-WT-A150S (Homo sapiens, UniProt O60928, A150S); experiment: Whole-cell patch clamp, Kir7.1-WT-A150S mutant; type: cell-based; settings: -120 mV
Summary of the method: as §1

[6] = plasma; remark: listed apart in the source
[7] = plasma; remark: listed apart in the source
Kir7.1-WT = Kir7.1-WT (Homo sapiens, UniProt O60928); experiment: Whole-cell patch clamp, Kir7.1-WT; type: cell-based; settings: read-out: Kir7.1-WT IC50, -120 mV
Summary of the method: as §1

Chain of Kir7.1-WT-A150S (O60928 whole entry A150S): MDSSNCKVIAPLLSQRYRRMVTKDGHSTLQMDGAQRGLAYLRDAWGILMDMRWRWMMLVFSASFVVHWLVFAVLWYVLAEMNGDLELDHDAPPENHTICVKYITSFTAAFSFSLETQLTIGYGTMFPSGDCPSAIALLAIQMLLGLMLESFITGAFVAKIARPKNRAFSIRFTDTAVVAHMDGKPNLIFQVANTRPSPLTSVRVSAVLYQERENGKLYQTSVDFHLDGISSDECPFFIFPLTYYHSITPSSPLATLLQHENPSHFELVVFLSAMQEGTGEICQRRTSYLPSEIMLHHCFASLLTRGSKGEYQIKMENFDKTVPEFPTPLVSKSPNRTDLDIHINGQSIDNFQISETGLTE
Chain of Kir7.1 E149Q/M125R (O60928 whole entry M125R/E149Q, the tested form may be a part): as the sequence (O60928 whole entry A150S) above, with M125R, E149Q, S150A counted along it
Chain of Kir7.1-WT (O60928 whole entry): as the sequence (O60928 whole entry A150S) above, with S150A counted along it
Chain of Kir1.1 (P35560 whole entry): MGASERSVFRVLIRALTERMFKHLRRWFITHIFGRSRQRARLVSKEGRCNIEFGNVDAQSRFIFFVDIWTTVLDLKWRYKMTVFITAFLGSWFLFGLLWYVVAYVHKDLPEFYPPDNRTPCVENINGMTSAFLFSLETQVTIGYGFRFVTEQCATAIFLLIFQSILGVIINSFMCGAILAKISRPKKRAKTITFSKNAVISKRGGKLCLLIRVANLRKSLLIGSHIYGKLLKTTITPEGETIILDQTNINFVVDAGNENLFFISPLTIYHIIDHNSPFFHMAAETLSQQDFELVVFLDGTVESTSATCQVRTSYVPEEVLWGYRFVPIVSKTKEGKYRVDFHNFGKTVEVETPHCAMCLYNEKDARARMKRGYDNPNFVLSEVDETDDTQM
Chain of hERG (Q12809 whole entry): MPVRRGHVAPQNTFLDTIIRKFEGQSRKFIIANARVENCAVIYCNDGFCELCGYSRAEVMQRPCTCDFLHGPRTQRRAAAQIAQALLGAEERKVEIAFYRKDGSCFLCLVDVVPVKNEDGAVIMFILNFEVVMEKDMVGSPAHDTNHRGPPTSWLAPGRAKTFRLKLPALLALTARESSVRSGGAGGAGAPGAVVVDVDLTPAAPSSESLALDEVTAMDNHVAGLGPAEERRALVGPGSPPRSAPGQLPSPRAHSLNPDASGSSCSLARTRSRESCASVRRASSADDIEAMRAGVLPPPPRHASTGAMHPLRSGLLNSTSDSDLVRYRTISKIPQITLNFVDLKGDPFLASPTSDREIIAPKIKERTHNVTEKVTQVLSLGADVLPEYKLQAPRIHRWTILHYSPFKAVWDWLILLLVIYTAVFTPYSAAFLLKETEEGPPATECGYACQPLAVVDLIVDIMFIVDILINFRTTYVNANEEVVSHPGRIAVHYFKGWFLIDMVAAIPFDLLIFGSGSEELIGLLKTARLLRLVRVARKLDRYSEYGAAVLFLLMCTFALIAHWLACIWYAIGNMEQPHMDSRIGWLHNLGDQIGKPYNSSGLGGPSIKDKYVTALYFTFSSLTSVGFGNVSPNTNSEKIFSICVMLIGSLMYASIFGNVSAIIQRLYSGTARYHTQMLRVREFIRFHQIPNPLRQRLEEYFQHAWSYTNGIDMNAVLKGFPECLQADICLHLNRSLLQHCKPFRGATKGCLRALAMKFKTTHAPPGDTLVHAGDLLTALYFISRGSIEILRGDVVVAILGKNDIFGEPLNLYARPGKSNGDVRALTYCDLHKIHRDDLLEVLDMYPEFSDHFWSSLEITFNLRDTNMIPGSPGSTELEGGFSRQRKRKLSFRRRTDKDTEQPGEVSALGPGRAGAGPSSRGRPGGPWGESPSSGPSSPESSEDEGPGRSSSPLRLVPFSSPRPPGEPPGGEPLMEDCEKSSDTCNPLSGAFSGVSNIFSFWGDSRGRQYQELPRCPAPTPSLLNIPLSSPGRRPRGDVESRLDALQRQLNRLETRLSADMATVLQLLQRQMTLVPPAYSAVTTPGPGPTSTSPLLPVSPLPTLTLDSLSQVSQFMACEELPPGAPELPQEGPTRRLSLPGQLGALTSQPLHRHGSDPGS
Chain of Sigma σ1 receptor (Q99720 whole entry): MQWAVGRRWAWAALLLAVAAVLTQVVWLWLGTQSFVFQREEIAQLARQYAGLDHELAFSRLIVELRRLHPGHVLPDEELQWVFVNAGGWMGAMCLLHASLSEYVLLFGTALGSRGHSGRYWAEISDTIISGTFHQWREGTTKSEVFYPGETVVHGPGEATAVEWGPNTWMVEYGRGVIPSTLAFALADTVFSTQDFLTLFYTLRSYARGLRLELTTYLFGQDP
Chain of Norepinephrine receptor (P23975 whole entry): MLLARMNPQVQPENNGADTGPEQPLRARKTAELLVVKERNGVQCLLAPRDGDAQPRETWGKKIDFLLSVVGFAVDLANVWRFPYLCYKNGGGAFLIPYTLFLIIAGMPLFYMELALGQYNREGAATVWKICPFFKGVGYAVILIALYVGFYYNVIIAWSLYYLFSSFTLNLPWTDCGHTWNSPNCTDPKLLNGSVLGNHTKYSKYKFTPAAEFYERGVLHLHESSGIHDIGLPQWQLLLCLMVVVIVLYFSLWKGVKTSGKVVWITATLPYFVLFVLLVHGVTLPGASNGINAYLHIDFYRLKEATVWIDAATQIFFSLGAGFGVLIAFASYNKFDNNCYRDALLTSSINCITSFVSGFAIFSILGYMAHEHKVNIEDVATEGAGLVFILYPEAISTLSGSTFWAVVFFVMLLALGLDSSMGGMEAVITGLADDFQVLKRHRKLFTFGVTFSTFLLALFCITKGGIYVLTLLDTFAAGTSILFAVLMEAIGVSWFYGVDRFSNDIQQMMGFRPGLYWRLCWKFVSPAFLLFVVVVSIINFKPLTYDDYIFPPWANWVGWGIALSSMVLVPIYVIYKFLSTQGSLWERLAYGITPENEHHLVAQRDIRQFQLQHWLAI

brain concentration [1]: 323.9 ng/g | fraction unbound [2]: 0.088 | Radioligand displacement, Sigma σ1 receptor (Sigma σ1 receptor): > 50% | Radioligand displacement, Norepinephrine receptor (Norepinephrine receptor): > 50% | Radioligand displacement, voltage-gated sodium channel [3]: > 50% | fraction unbound [4]: 0.01 | Radioligand displacement, L-type calcium channel (L-type calcium channel): > 50%
Structure (SMILES): CC(C)OC(=O)NC1CCN(Cc2cc(Cl)c3cccnc3c2O)CC1 [Compound 19, iso-Propyl (1-((5-chloro-8-hydroxyquinolin-7-yl)methyl)piperidin-4-yl)carbamate]
Ancillary pharmacology, hERG (hERG): clean ancillary pharmacology

Structure (SMILES): Oc1c(CN2CCC(Cc3ccccc3)CC2)cc(Cl)c2cccnc12 [VU714]
Kir1.1 (ROMK) IC50 (Tl+ flux) (Kir1.1): weakly inhibited | IC50 (Kir1.1; read-out: Kir1.1 (ROMK) IC50 (Tl+ flux)): 16 µM | Shift in IC50, patch clamp electrophysiology compared with Tl+ flux (Kir7.1-M125R): 3.7 fold | Inhibition of outward and inward Kir7.1-M125R-mediated current (Kir7.1-M125R; 10 µM): fully inhibited | Effect of M125R mutation on sensitivity (Kir7.1-M125R; compared with WT): does not alter VU714 sensitivity | IC50 (Kir7.1-M125R; read-out: Kir7.1-M125R IC50 (whole-cell voltage clamp), -120 mV): 1.5 µM and 1.6 µM and ~2 µM | PPB (%Fu) Rat [5]: 1.8% | Effect of mutation E149Q/M125R on sensitivity (Kir7.1 E149Q/M125R; 3 µM): partial, albeit significant (P<0.05), loss of sensitivity | IC50 (Kir7.1 E149Q/M125R; read-out: Kir7.1-M125R-E149Q IC50, patch clamp): 18.1 µM and ~18 µM | Effect of mutation A150S on inhibition (Kir7.1-WT-A150S; 3 µM): partial loss of inhibition | IC50 (Kir7.1-WT-A150S; read-out: Kir7.1-WT-A150S IC50, patch clamp): 6.9 µM and ~7 µM | PPB (%Fu) Human [6]: 0.5% | PPB (%Fu) Mouse [7]: 0.7% | IC50 (Kir7.1-WT): 1.4 µM and ~2 µM
